ChEMBL document CHEMBL1772968, “Comparing micellar, hemolytic, and antibacterial properties of di- and tricarboxyl dendritic amphiphiles” (Bioorg Med Chem, 2011)
Values after ≈ are worked out from the molar mass of the structure shown.

Experiments:
Staphylococcus aureus [1] = assay: Antibacterial activity against methicillin-resistant Staphylococcus aureus 34864 by broth microdilution method; format: functional
Procedure, shortened: (§1)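 MIC (defined as MIC99) determined by broth microdilution in 0.1-strength brain heart infusion broth. Cultures were diluted in growth medium to an inoculum of about 10^5 CFU/mL. Stocks of the amphiphiles were made in aqueous triethanolamine (5% w/v). Vancomycin stock was 500 mg/L in sterile water. Measurements were done in duplicate. Lines 1-6 are recent patient MRSA isolates.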

[2] = Critical micelle concentration of the compound in full-strength brain heart infusion broth by dye-covered glass-bead release; settings: pH 7.4
Staphylococcus aureus [3] = assay: Antibacterial activity against methicillin-resistant Staphylococcus aureus ATCC 43330 by broth microdilution method; format: functional; procedure, shortened: as §1
[4] = Cytotoxicity in sheep RBC assessed as hemolysis after 15 mins by microplate reader; format: cell-based, Ovis aries; settings: erythrocyte, 0.25 h
Procedure, shortened: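 Washed defibrinated sheep red cells (1.1 × 10^7 cells/mL) in PBS pH 7.4, or in full-strength BHIB, were mixed 1:1 with compound diluted from 5% triethanolamine stock. Incubation was 15 min at 37 °C, then cells were pelleted at 5000g for 20 min. Supernatant A540 was read against 0.1% Triton X-100 (complete lysis). EC10 was the lowest concentration giving 10% lysis, in duplicate.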

Staphylococcus aureus [5] = assay: Antibacterial activity against Staphylococcus aureus ATCC 6358 by broth microdilution method; format: functional
Procedure, shortened: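 Log-phase cultures diluted and tested by broth microdilution in 0.1-strength brain heart infusion broth at about 10^5 CFU/mL inoculum. Amphiphile stocks were 12,500 µg/mL in 5% w/v aqueous triethanolamine. MIC was taken as MIC99 and run in duplicate.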

Staphylococcus aureus [6] = assay: Antibacterial activity against methicillin-resistant Staphylococcus aureus 523000 by broth microdilution method; format: functional; procedure, shortened: as §1
Staphylococcus aureus [7] = assay: Antibacterial activity against methicillin-resistant Staphylococcus aureus 36361 by broth microdilution method; format: functional; procedure, shortened: as §1
Staphylococcus aureus [8] = assay: Antibacterial activity against methicillin-resistant Staphylococcus aureus 53016 by broth microdilution method; format: functional; procedure, shortened: as §1
Staphylococcus aureus [9] = assay: Antibacterial activity against methicillin-resistant Staphylococcus aureus 34380 by broth microdilution method; format: functional; procedure, shortened: as §1
Staphylococcus aureus [10] = assay: Antibacterial activity against methicillin-resistant Staphylococcus aureus 522870 by broth microdilution method; format: functional; procedure, shortened: as §1
Staphylococcus aureus [11] = assay: Antibacterial activity against methicillin-resistant Staphylococcus aureus by broth microdilution method; format: functional
Staphylococcus aureus [12] = assay: Antibacterial activity against Staphylococcus aureus by broth microdilution method; format: functional

SMILES | MIC (Staphylococcus aureus [1]) [µg/mL] | CMC [2] [µg/mL] | MIC (Staphylococcus aureus [3]) [µg/mL] | EC10 [4] [µg/mL] | MIC (Staphylococcus aureus [5]) [µg/mL] | MIC (Staphylococcus aureus [6]) [µg/mL] | MIC (Staphylococcus aureus [7]) [µg/mL] | MIC (Staphylococcus aureus [8]) [µg/mL] | MIC (Staphylococcus aureus [9]) [µg/mL] | MIC (Staphylococcus aureus [10]) [µg/mL] | MIC (Staphylococcus aureus [11]) [µg/mL] | MIC (Staphylococcus aureus [12]) [µg/mL]
CCCCCCCCCCCCCCCCCCCCCOC(=O)NC(C)(CCC(=O)O)CCC(=O)O | 4.5 (≈ 8.53 µM) | 9 | 2.2 (≈ 4.17 µM) | 16 | 3.4 (≈ 6.44 µM) | 3.4 (≈ 6.44 µM) | 2.2 (≈ 4.17 µM) | 3.4 (≈ 6.44 µM) | 4.5 (≈ 8.53 µM) | – | – | –
CCCCCCCCCCCCCCCCCCCCCOC(=O)NC(CCC(=O)O)(CCC(=O)O)CCC(=O)O | 7 (≈ 11.9 µM) | 18 | 4.5 (≈ 7.68 µM) | 31 | 27 (≈ 46.1 µM) | 7 (≈ 11.9 µM) | 14 (≈ 23.9 µM) | 7 (≈ 11.9 µM) | 5.3 (≈ 9.05 µM) | 7 (≈ 11.9 µM) | – | –
CCCCCCCCCCCCCCCCCCCOC(=O)NC(C)(CCC(=O)O)CCC(=O)O | 2.2 (≈ 4.4 µM) | 9 | 2.2 (≈ 4.4 µM) | 16 | 2.2 (≈ 4.4 µM) | 1.7 (≈ 3.4 µM) | 2.2 (≈ 4.4 µM) | 2.2 (≈ 4.4 µM) | 2.2 (≈ 4.4 µM) | – | – | –
CCCCCCCCCCCCCCCCCCCCCCCNC(=O)NC(CCC(=O)O)(CCC(=O)O)CCC(=O)O | 11 (≈ 17.9 µM) | – | 6.8 (≈ 11.1 µM) | 31 | 54 (≈ 88.1 µM) | 14 (≈ 22.8 µM) | 43 (≈ 70.2 µM) | 7 (≈ 11.4 µM) | 11 (≈ 17.9 µM) | 14 (≈ 22.8 µM) | – | –
CCCCCCCCCCCCCCCCCCCCCCC(=O)NC(CCC(=O)O)(CCC(=O)O)CCC(=O)O | 7 (≈ 12 µM) | 18 | 4.5 (≈ 7.71 µM) | 31 | 54 (≈ 92.5 µM) | 14 (≈ 24 µM) | 14 (≈ 24 µM) | 7 (≈ 12 µM) | 7 (≈ 12 µM) | 14 (≈ 24 µM) | – | –
CCCCCCCCCCCCCC(=O)O [MYRISTIC ACID] | – | – | – | – | – | – | – | – | – | – | 250 (≈ 1090 µM) | 250 (≈ 1090 µM)
CCCCCCCCCCCCCCCCCCCCCCCOC(=O)NC(CCC(=O)O)(CCC(=O)O)CCC(=O)O | 3.6 (≈ 5.86 µM) | 18 | 4.5 (≈ 7.33 µM) | 63 | 23 (≈ 37.5 µM) | 7 (≈ 11.4 µM) | 14 (≈ 22.8 µM) | 3.6 (≈ 5.86 µM) | 5.3 (≈ 8.63 µM) | 11 (≈ 17.9 µM) | – | –
CCCCCCCCCCCCCCCCCCCCC(=O)NC(C)(CCC(=O)O)CCC(=O)O | 3.6 (≈ 7.23 µM) | 9 | 2.2 (≈ 4.42 µM) | 7.8 | 2.2 (≈ 4.42 µM) | 3.6 (≈ 7.23 µM) | 3.6 (≈ 7.23 µM) | 3.6 (≈ 7.23 µM) | 3.6 (≈ 7.23 µM) | 5.3 (≈ 10.6 µM) | – | –
CCCCCCCCCCCC(=O)O [DODECANOATE] | – | – | – | – | – | – | – | – | – | – | > 250 | 250 (≈ 1250 µM)
CCCCCCCCCCCCCCCC(=O)O [PALMITIC ACID] | – | – | – | – | – | – | – | – | – | – | 250 (≈ 975 µM) | > 250
CCCCCCCCCCCCCCCCCCCCC(=O)NC(CCC(=O)O)(CCC(=O)O)CCC(=O)O | 23 (≈ 41.4 µM) | 18 | 45 (≈ 81 µM) | 31 | 54 (≈ 97.2 µM) | 28 (≈ 50.4 µM) | 57 (≈ 103 µM) | 28 (≈ 50.4 µM) | 28 (≈ 50.4 µM) | 57 (≈ 103 µM) | – | –
CN[C@H](CC(C)C)C(=O)N[C@H]1C(=O)N[C@@H](CC(N)=O)C(=O)N[C@H]2C(=O)N[C@H]3C(=O)N[C@H](C(=O)N[C@H](C(=O)O)c4cc(O)cc(O)c4-c4cc3ccc4O)[C@H](O)c3ccc(c(Cl)c3)Oc3cc2cc(c3O[C@@H]2O[C@H](CO)[C@@H](O)[C@H](O)[C@H]2O[C@H]2C[C@](C)(N)[C@H](O)[C@H](C)O2)Oc2ccc(cc2Cl)[C@H]1O [VANCOMYCIN] | 0.38 (≈ 0.262 µM) | – | 0.25 (≈ 0.173 µM) | – | 0.25 (≈ 0.173 µM) | – | 0.75 (≈ 0.518 µM) | 0.38 (≈ 0.262 µM) | – | 0.25 (≈ 0.173 µM) | – | –
CCCCCCCCCC(=O)O [DECANOIC ACID] | – | – | – | – | – | – | – | – | – | – | > 250 | 250 (≈ 1450 µM)
CCCCCCCCCCCCCCCCCCCCCCC(=O)NC(C)(CCC(=O)O)CCC(=O)O | 3.6 (≈ 6.85 µM) | 9 | 1.7 (≈ 3.23 µM) | 7.8 | 2.2 (≈ 4.18 µM) | 3.6 (≈ 6.85 µM) | 3.6 (≈ 6.85 µM) | 3.6 (≈ 6.85 µM) | 3.6 (≈ 6.85 µM) | 3.6 (≈ 6.85 µM) | – | –
CCCCCCCCCCCCCCCCCCCCCNC(=O)NC(CCC(=O)O)(CCC(=O)O)CCC(=O)O | 11 (≈ 18.8 µM) | 9 | 4.5 (≈ 7.69 µM) | 31 | 54 (≈ 92.3 µM) | 7 (≈ 12 µM) | 28 (≈ 47.9 µM) | 11 (≈ 18.8 µM) | 7 (≈ 12 µM) | 14 (≈ 23.9 µM) | – | –
CCCCCCCCCCCCCCCCCC(=O)O [STEARIC ACID] | – | – | – | – | – | – | – | – | – | – | – | > 250
